Results reported in ChEMBL document CHEMBL5653631, “A Potent and Selective ULK1 Inhibitor Suppresses Autophagy and Sensitizes Cancer Cells to Nutrient Stress” (iScience, 2018).

Experiments:
[1] = molecular target: T1, Mitogen-activated protein kinase kinase kinase 7 (Homo sapiens) (UniProt O43318); assay: Inhibition of human recombinant TAK1 at 40 nM related to control ULK1
T1 sequence (whole entry): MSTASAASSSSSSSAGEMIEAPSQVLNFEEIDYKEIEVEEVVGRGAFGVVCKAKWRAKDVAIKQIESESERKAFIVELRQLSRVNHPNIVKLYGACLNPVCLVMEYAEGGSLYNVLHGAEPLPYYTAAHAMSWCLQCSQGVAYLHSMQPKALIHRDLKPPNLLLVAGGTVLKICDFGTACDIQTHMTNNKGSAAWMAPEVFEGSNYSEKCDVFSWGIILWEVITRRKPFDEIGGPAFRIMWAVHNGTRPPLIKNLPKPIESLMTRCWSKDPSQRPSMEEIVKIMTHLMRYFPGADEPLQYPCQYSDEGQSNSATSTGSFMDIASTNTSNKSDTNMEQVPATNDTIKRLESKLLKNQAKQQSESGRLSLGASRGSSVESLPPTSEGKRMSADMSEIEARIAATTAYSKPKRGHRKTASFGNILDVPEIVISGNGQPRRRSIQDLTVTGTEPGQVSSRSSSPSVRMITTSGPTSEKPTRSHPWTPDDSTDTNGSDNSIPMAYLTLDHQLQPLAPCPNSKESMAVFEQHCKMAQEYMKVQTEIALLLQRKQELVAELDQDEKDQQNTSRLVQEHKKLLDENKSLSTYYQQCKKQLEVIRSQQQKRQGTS

[2] = molecular target: T2, TGF-beta receptor type-1 (Homo sapiens) (UniProt P36897); assay: Inhibition of human recombinant TGFbR1 at 40 nM related to control ULK1
T2 sequence (whole entry): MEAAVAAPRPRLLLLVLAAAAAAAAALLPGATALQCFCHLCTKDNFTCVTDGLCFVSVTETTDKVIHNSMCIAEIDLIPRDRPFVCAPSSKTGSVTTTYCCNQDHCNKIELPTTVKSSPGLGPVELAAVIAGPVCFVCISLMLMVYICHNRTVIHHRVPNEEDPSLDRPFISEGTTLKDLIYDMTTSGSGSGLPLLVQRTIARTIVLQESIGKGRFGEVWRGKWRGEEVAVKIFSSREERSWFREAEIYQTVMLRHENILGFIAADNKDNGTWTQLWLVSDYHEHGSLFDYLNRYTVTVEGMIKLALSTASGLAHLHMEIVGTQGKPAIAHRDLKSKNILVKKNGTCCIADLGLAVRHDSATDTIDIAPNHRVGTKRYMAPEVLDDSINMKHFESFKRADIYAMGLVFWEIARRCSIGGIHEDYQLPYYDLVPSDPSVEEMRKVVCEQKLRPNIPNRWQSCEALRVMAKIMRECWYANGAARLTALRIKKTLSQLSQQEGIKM

[3] = molecular target: Death-associated protein kinase 1 (Homo sapiens) (UniProt P53355); assay: Inhibition of human recombinant DAPK1 at 500 nM related to control ULK1
[4] = molecular target: BDNF/NT-3 growth factors receptor (Homo sapiens) (UniProt Q16620); assay: Inhibition of human recombinant TRKB at 500 nM related to control ULK1
[5] = molecular target: Activated CDC42 kinase 1 (Homo sapiens) (UniProt Q07912); assay: Inhibition of human recombinant ACK at 15 nM in presence of ATP by radiometric assay relative to control
How it was run: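 Panel of 327 recombinant human kinases in radiometric activity assays, each screened in duplicate at a single inhibitor concentration; percent activity remaining relative to vehicle control, percent inhibition taken as 100 minus activity remaining.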

[6] = molecular target: Homeodomain-interacting protein kinase 2 (Homo sapiens) (UniProt Q9H2X6); assay: Inhibition of human recombinant HIPK2 at 15 nM in presence of ATP by radiometric assay relative to control
[7] = molecular target: T1, Mitogen-activated protein kinase kinase kinase 7 (Homo sapiens); assay: Inhibition of human recombinant TAK1 at 15 nM in presence of ATP by radiometric assay relative to control
[8] = molecular target: Cyclin-dependent kinase-like 1 (Homo sapiens) (UniProt Q00532); assay: Inhibition of human recombinant CDKL1 at 15 nM related to control ULK1
[9] = molecular target: Dual specificity tyrosine-phosphorylation-regulated kinase 1A (Homo sapiens) (UniProt Q13627); assay: Inhibition of human recombinant DYRK1A at 15 nM related to control ULK1

Cyclin-dependent kinase-like 1 (Homo sapiens), sequence (Q00532 whole entry): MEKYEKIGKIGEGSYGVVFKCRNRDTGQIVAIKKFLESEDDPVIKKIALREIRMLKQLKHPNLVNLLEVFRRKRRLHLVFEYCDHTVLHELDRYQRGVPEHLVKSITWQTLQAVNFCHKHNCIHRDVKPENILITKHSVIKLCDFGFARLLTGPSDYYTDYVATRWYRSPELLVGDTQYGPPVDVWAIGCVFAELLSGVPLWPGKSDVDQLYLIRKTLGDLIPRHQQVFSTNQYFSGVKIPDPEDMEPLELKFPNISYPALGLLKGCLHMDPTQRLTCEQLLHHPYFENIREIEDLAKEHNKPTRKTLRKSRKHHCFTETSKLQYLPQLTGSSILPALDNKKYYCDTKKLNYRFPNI
Activated CDC42 kinase 1 (Homo sapiens), sequence (Q07912 whole entry, looked up): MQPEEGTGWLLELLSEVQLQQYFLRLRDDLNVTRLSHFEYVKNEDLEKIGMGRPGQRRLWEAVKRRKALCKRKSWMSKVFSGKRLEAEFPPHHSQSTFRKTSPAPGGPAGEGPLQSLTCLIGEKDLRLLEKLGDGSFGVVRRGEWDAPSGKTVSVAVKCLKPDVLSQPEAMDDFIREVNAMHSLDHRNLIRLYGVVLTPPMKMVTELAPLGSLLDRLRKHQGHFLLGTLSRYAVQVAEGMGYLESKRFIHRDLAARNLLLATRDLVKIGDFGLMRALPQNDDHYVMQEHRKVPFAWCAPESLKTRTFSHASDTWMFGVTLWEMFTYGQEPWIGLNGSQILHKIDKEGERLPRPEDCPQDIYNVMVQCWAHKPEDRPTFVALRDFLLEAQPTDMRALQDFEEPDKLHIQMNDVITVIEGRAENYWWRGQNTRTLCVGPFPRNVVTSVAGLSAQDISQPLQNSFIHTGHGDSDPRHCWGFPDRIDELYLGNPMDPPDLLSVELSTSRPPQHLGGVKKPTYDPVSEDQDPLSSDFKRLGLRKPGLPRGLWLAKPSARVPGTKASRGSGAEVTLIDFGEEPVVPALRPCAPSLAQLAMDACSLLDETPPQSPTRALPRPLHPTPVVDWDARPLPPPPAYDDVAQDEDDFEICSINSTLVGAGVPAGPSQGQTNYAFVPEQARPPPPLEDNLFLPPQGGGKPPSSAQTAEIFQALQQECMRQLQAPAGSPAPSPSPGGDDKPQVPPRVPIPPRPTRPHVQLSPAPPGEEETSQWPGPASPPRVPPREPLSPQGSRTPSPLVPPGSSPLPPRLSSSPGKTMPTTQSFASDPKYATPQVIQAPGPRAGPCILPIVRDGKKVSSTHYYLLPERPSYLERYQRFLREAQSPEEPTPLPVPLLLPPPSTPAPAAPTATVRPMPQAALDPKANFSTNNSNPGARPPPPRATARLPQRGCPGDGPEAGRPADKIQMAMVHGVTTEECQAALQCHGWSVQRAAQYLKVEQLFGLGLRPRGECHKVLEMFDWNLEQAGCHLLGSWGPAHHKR
BDNF/NT-3 growth factors receptor (Homo sapiens), sequence (Q16620 32-822 limits assumed): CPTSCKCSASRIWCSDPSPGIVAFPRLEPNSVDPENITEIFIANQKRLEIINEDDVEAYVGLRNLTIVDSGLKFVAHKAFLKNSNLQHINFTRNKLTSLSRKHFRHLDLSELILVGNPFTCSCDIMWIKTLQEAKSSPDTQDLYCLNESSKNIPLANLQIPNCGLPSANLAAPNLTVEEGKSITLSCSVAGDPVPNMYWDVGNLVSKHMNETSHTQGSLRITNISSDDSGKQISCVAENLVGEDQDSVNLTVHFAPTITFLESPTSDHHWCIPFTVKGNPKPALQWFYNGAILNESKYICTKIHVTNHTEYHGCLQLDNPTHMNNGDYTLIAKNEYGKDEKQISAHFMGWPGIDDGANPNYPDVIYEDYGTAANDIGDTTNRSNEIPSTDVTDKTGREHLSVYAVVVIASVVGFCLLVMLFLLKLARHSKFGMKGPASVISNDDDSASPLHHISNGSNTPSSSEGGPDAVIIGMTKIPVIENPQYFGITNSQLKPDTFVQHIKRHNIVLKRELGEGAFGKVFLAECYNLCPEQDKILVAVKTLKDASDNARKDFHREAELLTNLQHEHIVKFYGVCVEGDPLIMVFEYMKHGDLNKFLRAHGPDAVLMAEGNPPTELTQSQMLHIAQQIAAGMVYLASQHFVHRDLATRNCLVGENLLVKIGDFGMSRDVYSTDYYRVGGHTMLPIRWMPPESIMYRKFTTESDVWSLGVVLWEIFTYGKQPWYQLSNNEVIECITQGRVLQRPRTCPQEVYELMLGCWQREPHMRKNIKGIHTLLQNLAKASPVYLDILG
Homeodomain-interacting protein kinase 2 (Homo sapiens), sequence (Q9H2X6 whole entry, looked up): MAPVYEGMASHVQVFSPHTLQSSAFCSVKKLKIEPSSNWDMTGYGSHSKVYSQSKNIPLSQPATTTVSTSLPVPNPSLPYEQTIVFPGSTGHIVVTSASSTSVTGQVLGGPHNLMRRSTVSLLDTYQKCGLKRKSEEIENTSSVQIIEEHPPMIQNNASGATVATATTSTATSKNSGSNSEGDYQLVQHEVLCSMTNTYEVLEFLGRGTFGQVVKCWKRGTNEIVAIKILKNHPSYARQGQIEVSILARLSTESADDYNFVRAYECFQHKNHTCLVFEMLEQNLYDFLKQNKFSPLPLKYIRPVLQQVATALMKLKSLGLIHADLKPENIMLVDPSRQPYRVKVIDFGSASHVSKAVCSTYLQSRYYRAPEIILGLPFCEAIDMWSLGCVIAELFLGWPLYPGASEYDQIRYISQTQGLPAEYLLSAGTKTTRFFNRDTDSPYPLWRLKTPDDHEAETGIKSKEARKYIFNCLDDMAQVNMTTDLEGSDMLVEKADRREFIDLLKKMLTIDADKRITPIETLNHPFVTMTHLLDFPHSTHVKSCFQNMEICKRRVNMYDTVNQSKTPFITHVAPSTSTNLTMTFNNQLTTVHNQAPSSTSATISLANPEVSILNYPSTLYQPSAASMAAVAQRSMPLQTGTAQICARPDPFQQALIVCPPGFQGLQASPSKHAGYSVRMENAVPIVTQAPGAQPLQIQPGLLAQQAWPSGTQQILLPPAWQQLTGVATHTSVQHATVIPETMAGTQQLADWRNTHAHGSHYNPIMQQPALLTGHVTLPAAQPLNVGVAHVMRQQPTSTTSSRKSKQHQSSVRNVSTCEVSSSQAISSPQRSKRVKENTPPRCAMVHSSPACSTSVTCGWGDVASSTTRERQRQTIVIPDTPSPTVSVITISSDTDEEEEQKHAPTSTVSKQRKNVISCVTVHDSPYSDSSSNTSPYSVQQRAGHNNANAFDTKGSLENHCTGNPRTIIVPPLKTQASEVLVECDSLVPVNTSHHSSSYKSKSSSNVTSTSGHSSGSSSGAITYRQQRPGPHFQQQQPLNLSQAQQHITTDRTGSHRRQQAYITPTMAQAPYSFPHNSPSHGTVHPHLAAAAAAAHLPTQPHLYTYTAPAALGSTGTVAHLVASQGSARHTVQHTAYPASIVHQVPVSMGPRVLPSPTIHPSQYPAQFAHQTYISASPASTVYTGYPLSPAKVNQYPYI
Death-associated protein kinase 1 (Homo sapiens), sequence (P53355 whole entry, looked up): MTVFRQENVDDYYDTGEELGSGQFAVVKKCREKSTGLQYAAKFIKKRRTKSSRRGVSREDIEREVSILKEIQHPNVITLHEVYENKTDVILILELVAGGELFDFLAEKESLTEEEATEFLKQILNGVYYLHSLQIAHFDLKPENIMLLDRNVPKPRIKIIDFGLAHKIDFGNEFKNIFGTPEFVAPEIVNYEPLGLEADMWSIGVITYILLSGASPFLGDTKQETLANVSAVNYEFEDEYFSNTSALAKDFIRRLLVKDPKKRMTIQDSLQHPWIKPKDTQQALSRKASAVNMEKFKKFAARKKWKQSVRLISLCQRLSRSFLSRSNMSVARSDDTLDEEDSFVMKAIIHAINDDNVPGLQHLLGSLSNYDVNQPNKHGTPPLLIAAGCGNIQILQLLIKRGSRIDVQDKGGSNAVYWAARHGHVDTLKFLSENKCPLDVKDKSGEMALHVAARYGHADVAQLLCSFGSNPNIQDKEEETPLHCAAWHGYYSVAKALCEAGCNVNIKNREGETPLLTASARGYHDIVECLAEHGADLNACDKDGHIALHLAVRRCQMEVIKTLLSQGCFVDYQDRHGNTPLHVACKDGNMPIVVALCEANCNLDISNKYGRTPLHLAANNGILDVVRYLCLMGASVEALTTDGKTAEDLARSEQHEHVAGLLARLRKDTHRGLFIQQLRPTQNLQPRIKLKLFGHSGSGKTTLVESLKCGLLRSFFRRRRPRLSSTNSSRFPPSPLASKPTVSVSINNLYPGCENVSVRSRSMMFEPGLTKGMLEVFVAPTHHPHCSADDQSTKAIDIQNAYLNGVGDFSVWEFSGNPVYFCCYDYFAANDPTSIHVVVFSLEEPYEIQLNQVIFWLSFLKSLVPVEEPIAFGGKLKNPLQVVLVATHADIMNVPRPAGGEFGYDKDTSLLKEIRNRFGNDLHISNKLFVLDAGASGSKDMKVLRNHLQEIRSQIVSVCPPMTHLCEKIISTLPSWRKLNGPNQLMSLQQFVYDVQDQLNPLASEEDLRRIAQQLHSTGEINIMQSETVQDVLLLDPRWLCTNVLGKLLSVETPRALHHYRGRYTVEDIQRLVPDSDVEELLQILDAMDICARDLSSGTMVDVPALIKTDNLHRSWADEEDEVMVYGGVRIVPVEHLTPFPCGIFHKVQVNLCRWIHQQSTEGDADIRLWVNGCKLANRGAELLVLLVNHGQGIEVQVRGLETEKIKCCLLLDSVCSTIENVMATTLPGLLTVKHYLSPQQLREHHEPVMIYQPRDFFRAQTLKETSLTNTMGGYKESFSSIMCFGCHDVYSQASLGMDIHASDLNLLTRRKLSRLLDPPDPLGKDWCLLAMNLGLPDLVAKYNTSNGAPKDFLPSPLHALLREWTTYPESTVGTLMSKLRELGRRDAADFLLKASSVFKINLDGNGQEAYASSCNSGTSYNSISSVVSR

## O=C(N[C@@H](C1CC1)C(F)(F)F)c1cc(-c2cnn3cc(-c4ccc(F)cc4)cnc23)cs1
[1]
  fold change (FC): 0
[2]
  fold change (FC): 0

## CNC(=O)c1ccccc1Oc1nc(Nc2cc(OC)c(OC)c(OC)c2)ncc1Br
[3]
  fold change (FC): 0
[4]
  fold change (FC): 0.65

## CC(C)[C@H](NC(=O)c1cc(-c2cnn3cc(-c4ccc(OCCN5CCCCC5)cc4)cnc23)cs1)C(F)(F)F
[5]
  inhibition: 0%
[6]
  inhibition: 3%
[7]
  inhibition: 1%
[8]
  fold change (FC): 0.27
[9]
  fold change (FC): 0.83
